Measured values published in ChEMBL document CHEMBL1649208, “High-throughput screening identifies three inhibitor classes of the telomere resolvase from the lyme disease spirochete” (Antimicrob Agents Chemother, 2009).

How the values were obtained:
Telomere resolvase ResT = biological target: T1, Telomere resolvase ResT (Borrelia burgdorferi (strain ATCC 35210 / B31 / CIP 102532 / DSM4680), UniProt O50979); assay: Inhibition of Borrelia burgdorferi telomere resolvase by gel-based telomere resolution assay; set-up: species or system Borreliella burgdorferi
T1 sequence (O50979 whole entry): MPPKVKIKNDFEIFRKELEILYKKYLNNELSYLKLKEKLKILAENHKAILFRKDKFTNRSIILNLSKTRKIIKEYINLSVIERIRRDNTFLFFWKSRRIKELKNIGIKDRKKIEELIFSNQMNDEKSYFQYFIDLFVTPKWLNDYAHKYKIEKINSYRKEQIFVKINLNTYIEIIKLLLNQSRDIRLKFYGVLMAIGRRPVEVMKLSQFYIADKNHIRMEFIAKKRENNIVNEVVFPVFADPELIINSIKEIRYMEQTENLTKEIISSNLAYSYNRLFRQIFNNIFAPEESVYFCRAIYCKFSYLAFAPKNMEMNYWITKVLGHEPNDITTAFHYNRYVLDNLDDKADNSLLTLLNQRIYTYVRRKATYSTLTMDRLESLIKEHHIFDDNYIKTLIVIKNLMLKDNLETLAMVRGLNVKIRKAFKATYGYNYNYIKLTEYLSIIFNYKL

[1] = biological target: T2, Telomere resolvase ResT (Borrelia burgdorferi (strain ATCC 35210 / B31 / CIP 102532 / DSM4680)) (UniProt O50979); assay: Inhibition of Borrelia burgdorferi telomere resolvase assessed as DNA cleavage at 10 uM; details: Borreliella burgdorferi
T2 sequence (whole entry): T1 sequence (O50979 whole entry)

[2] = biological target: T2, Telomere resolvase ResT (Borrelia burgdorferi (strain ATCC 35210 / B31 / CIP 102532 / DSM4680)); assay: Inhibition of Borrelia burgdorferi telomere resolvase assessed as inhibition of telomere resolution at 10 uM; details: Borreliella burgdorferi
[3] = biological target: T2, Telomere resolvase ResT (Borrelia burgdorferi (strain ATCC 35210 / B31 / CIP 102532 / DSM4680)); assay: Inhibition of Borrelia burgdorferi telomere resolvase 164-449 sequence assessed as inhibition of DNA binding activity at 10 uM by electrophoretic mobility shift assay; details: Borreliella burgdorferi
[4] = biological target: T2, Telomere resolvase ResT (Borrelia burgdorferi (strain ATCC 35210 / B31 / CIP 102532 / DSM4680)); assay: Inhibition of Borrelia burgdorferi telomere resolvase assessed as reduction in DNA cleavage at 10 uM; details: Borreliella burgdorferi
In short: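 Cleavage-step assay with 5′-bridging phosphorothiolate oligonucleotide substrate (OGCB116+OGCB117), 5.4 nM, 32P-labeled. Recombinant ResT at 165 nM, 10% DMSO final, 25 mM Tris-HCl pH 8.5, 100 mM NaCl, 1 mM EDTA, 25% glycerol. 30 min at 30°C, stopped with 0.1% SDS. Covalent protein–DNA complex resolved on 5% SDS-polyacrylamide gel, phosphorimager. Expressed relative to ResT+DMSO control.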

Compound | IC50 (Telomere resolvase ResT) [µM] | % cleavage relative to control [1] [%] | inhibition [2] [%] | % binding relative to control [3] [%] | inhibition [4] [%]
O=C(O)CCCCCCCCCCCCC1C=CCC1 (centres undefined) | 2.62 | 75 | ≥ 70 | 5 | 
COc1cc(O)c2c(c1)oc(=O)c1c3cc(O)c(O)cc3oc21 [WEDELOLACTONE] | 8.67 |  | ≥ 70 |  | 6
O=C(O)c1ccc(-c2nc(-c3ccc(-c4ccccc4)cc3)c(-c3ccc(-c4ccccc4)cc3)[nH]2)cc1 | 9.52 | 43 | ≥ 70 | 33 | 
O=C(O)c1ccc2c3c(cccc13)C(=O)N(c1ccc(-c3nc4ccc(N5C(=O)c6cccc7c(C(=O)O)ccc(c67)C5=O)cc4[nH]3)cc1)C2=O | 3.16 | 65 | ≥ 70 | 16 | 
C[C@H](CCC(=O)O)[C@H]1CC[C@H]2[C@@H]3CC[C@@H]4CCCC[C@]4(C)[C@H]3CC[C@@]12C | 1.96 | 79 | ≥ 70 | 14 | 
